# According to the array DNA melting data of Ke et al. (doi:10.1101/2024.01.08.574731):
# What was measured:
# [1] = folding enthalpy; higher = less favourable; fluorescence melt of hairpins on a sequencing array, two-state fit; conditions: sodium 0.088 M
# How it was run: (§1)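 Two-state fits, bootstrapped, provided melting temperature and folding enthalpy from Cy3 fluorescence normalised to pre-quench Cy3 and to control constructs. Library hairpins with annealed Cy3 and quencher oligos were imaged on a sequenced MiSeq flow cell in 50 mM Na-HEPES pH 8.0, 25 mM NaCl, at 2.5 °C intervals up to 60 °C. Four replicates were combined with inverse-variance weighting. A 9.35 °C upward shift was applied to fitted temperatures to match UV melts.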
# [2] = melting temperature; fluorescence melt of hairpins on a sequencing array, two-state fit, raised by 9.35 °C to match UV melts; conditions: sodium 0.088 M
# How it was run: as §1
Sequence,folding enthalpy [1],Tm [2]
GGGAAACGAAAGTTACCC (((.(((....))).))),-29.5 kcal/mol,50.7 °C
GGGAAACGAAAGTTGCCC (((.(((....))).))),-43.9 kcal/mol,56.6 °C
GGGAAAGAAATTTCCC ((((((....)))))),-27.4 kcal/mol,48.7 °C
GGGAAAGGAAACCTTCCC (((((.(....).))))),-28.2 kcal/mol,39.2 °C
GGGAAATCGAAAGATCCC (((..(((....)))))),-21.6 kcal/mol,36 °C
GGGAACCGAAAGGTCCC (((.(((....)))))),-20.9 kcal/mol,57.3 °C
GGGAACGAAAGTTTCCC ((((((....))).))),-31.5 kcal/mol,52.9 °C
GGGAACGAAAGTTTCCCC ((((((....)))..))),-19.9 kcal/mol,53.5 °C
GGGAACGGAAACATTCCC (((((.(....).))))),-32.6 kcal/mol,39.4 °C
GGGAACTCGAAAGAGCCC (((..(((....)))))),-20.3 kcal/mol,37.8 °C
GGGAAGCGAAAGCTGCCC (((.(((....))).))),-23.2 kcal/mol,65.2 °C
GGGAAGGGAAACCTTCCC (((((((....))))))),-35.5 kcal/mol,65.4 °C
GGGAATCGAAAGATCCCC (((.(((....))).))),-24.9 kcal/mol,51.5 °C
GGGAATGCGAAAGCACCC (((..(((....)))))),-19.4 kcal/mol,42.3 °C
GGGAATGGAAACACTCCC ((((.((....)).)))),-29.3 kcal/mol,36.9 °C
GGGAATGGAAACATCCCC (((.(((....))).))),-24.7 kcal/mol,42.2 °C
GGGACACGAAAGTGACCC (((.(((....))).))),-37.1 kcal/mol,62.9 °C
GGGACACGAAAGTGCCCC (((.(((....))).))),-37.8 kcal/mol,63.1 °C
GGGACAGGAAACCGTCCC (((((.(....).))))),-36.2 kcal/mol,52.8 °C
GGGACAGGAAACTATCCC ((((.((....)).)))),-29.4 kcal/mol,35.4 °C
GGGACCGAAAGGTCACCC ((((((....)))..))),-12.2 kcal/mol,56.9 °C
GGGACCGAAAGGTCTCCC ((((((....)))..))),-11.7 kcal/mol,51.9 °C
GGGACCGAAAGGTTCCCC ((((((....)))..))),-15.4 kcal/mol,59.7 °C

Sequence,folding enthalpy [1],Tm [2]
GGGACCGGAAACGGCCCC (((.(((....))).))),-37 kcal/mol,62.5 °C
GGGACCGGAAACGGTCTC (.(((((....))))).),-13.2 kcal/mol,59.2 °C
GGGACCGGAAACGGTTCC ((.((((....)))).)),-42.5 kcal/mol,62.6 °C
GGGACCTCGAAAGAGCCC (((..(((....)))))),-19.4 kcal/mol,35.3 °C
GGGACGGGAAACCATCCC ((((.((....)).)))),-31.6 kcal/mol,44.7 °C
GGGACGGGAAACCGCCCC (((.(((....))).))),-44.1 kcal/mol,57.3 °C
GGGACGGGAAACTGTCCC (((((.(....).))))),-39.8 kcal/mol,57.8 °C
GGGACTACGAAAGTACCC (((..(((....)))))),-19.5 kcal/mol,36.1 °C
GGGACTCGAAAGAGCCC (((.(((....)))))),-28.8 kcal/mol,54.9 °C
GGGACTGGAAACAATCCC ((((.((....)).)))),-27.6 kcal/mol,37.9 °C
GGGACTGGAAACGGTTCC ((.((.(....).)).)),-18.9 kcal/mol,42 °C
GGGAGACGAAAGTCGCCC (((.(((....))).))),-33 kcal/mol,66 °C
GGGAGCGAAAGCTAACCC ((((((....)))..))),-16.1 kcal/mol,45 °C
GGGAGCGAAAGCTTCCCC ((((((....)))..))),-12.9 kcal/mol,61 °C
GGGAGCGGAAACGCCCCC (((.(((....))).))),-27.4 kcal/mol,61.4 °C
GGGAGCGGAAACGCTCTC (.(((((....))))).),-14.5 kcal/mol,58.4 °C
GGGAGGACGAAAGTCCCC (((..(((....)))))),-11.6 kcal/mol,53.1 °C
GGGAGTCCGAAAGGACCC (((..(((....)))))),-14 kcal/mol,53.6 °C
GGGAGTCGAAAGACGCCC (((.(((....))).))),-30 kcal/mol,64.3 °C
GGGAGTGGAAACGCTCTC (.(((.(....).))).),-17.8 kcal/mol,39.7 °C
GGGAGTGGAAACGCTTCC ((.((.(....).)).)),-20.7 kcal/mol,39 °C
GGGATAGAAATATCCC ((((((....)))))),-30.3 kcal/mol,51.1 °C
GGGATAGGAAACTATCTC (.(((((....))))).),-25.3 kcal/mol,39.8 °C

Sequence,folding enthalpy [1],Tm [2]
GGGATCCGAAAGGACCC (((.(((....)))))),-36.5 kcal/mol,55.7 °C
GGGATCGAAAGATACCCC ((((((....)))..))),-18.1 kcal/mol,51.6 °C
GGGATCGAAAGATGCCCC ((((((....)))..))),-15 kcal/mol,49.2 °C
GGGATCGAAAGATGTCCC ((((((....)))..))),-17.3 kcal/mol,35.9 °C
GGGATCGGAAACGACCCC (((.(((....))).))),-37.5 kcal/mol,52.4 °C
GGGATCGGAAACGGTCTC (.((.((....)).)).),-22.1 kcal/mol,39.6 °C
GGGATGACGAAAGTCCCC (((..(((....)))))),-18.4 kcal/mol,42.9 °C
GGGATGGGAAACCATCCC (((((((....))))))),-41.5 kcal/mol,67.4 °C
GGGATGGGAAACTGTCCC ((((..(....)..)))),-31.3 kcal/mol,43.5 °C
GGGATTCGAAAGAACCCC (((.(((....))).))),-34 kcal/mol,49.9 °C
GGGATTGGAAACAATCCC (((((((....))))))),-41.9 kcal/mol,60.5 °C
GGGATTGGAAACAGTCTC (.((.((....)).)).),-13 kcal/mol,27.7 °C
GGGATTGGAAACGATTCC ((.((.(....).)).)),-21 kcal/mol,36.9 °C
GGGCAACGAAAGTTCCCC (((.(((....))).))),-20.2 kcal/mol,47.2 °C
GGGCAAGAAATTGCCC ((((((....)))))),-33.9 kcal/mol,63.6 °C
GGGCAGCCGAAAGGCCCC (((..(((....)))))),-15.1 kcal/mol,48.1 °C
GGGCAGCGAAAGCTACCC (((.(((....))).))),-31.2 kcal/mol,57.1 °C
GGGCATCGAAAGATCCC (((.(((....)))))),-30.4 kcal/mol,50.4 °C
GGGCATGGAAACACGCCC ((((.((....)).)))),-45.3 kcal/mol,51.8 °C
GGGCATGGAAACGTGTCC ((.((.(....).)).)),-29 kcal/mol,45 °C
GGGCCAGGAAACCGACCC (((.(.(....).).))),-20.9 kcal/mol,34.6 °C
GGGCCCGAAAGGGCACCC ((((((....)))..))),-9.72 kcal/mol,65 °C
GGGCCCGCGAAAGCGCCC (((..(((....)))))),-15.6 kcal/mol,55.8 °C

Sequence,folding enthalpy [1],Tm [2]
GGGCCCGGAAACGGGCTC (.(((((....))))).),-12.2 kcal/mol,68 °C
GGGCCGACGAAAGTCCCC (((..(((....)))))),-12 kcal/mol,43.8 °C
GGGCCGCCGAAAGGCCCC (((..(((....)))))),-13.6 kcal/mol,64.1 °C
GGGCCTGGAAACAGACCC (((.(((....))).))),-38.6 kcal/mol,50.9 °C
GGGCCTGGAAACAGGTCC ((.((((....)))).)),-36.4 kcal/mol,65 °C
GGGCCTGGAAACGGGCTC (.(((.(....).))).),-24 kcal/mol,50.2 °C
GGGCGACGAAAGTCCCC (((.(((....)))))),-27.5 kcal/mol,55.4 °C
GGGCGAGGAAACTCGCTC (.(((((....))))).),-15.8 kcal/mol,58.1 °C
GGGCGAGGAAACTTGCCC ((((.((....)).)))),-45.6 kcal/mol,59.1 °C
GGGCGCCGAAAGGCACCC (((.(((....))).))),-22.8 kcal/mol,67.5 °C
GGGCGCGAAAGCGAACCC ((((((....)))..))),-14 kcal/mol,59.3 °C
GGGCGCGAAAGCGCTCCC ((((((....)))..))),-9.05 kcal/mol,53.6 °C
GGGCGGGCGAAAGCCCCC (((..(((....)))))),-11.5 kcal/mol,51.2 °C
GGGCGTCGAAAGACACCC (((.(((....))).))),-43.8 kcal/mol,58.9 °C
GGGCGTCGAAAGACTCCC (((.(((....))).))),-38.3 kcal/mol,53.9 °C
GGGCGTGGAAACGTGCCC ((((..(....)..)))),-41.4 kcal/mol,54.4 °C
GGGCTAACGAAAGTTCCC (((..(((....)))))),-16.7 kcal/mol,34.9 °C
GGGCTACGAAAGTACCCC (((.(((....))).))),-17.5 kcal/mol,49.4 °C
GGGCTATCGAAAGATCCC (((..(((....)))))),-22 kcal/mol,31.9 °C
GGGCTCCGAAAGGACCC (((.(((....)))))),-30.1 kcal/mol,57.4 °C
GGGCTCGAAAGAGACCCC ((((((....)))..))),-12.7 kcal/mol,63.8 °C
GGGCTCGAAAGAGATCCC ((((((....)))..))),-18.9 kcal/mol,47.8 °C
